A short description of data set [1]: Solubility in Hanks balanced salt solution at 1 mg after 24 hrs. In kind it is physicochemical.
Data set [2] in a line: Chemical stability assessed as half life of hydrolysis. The data set is classed as physicochemical. The method in brief:
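UV-vis spectra (190-500 nm) followed in PBS (20 mM, pH 7.0, ionic strength 0.1 M with KCl)/CH₃CN 1:1 at 25 °C. The reaction was started by adding substrate freshly dissolved in acetonitrile, to a final (3-8) × 10^-5 M. Observed first- and second-step hydrolysis rate constants came from fitting the spectral data to a kinetic equation, and half-life was derived from them.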

A short description of data set [3]: Permeability from apical to basolateral side of dog MDCK2 cell monolayer assessed as intact drug level in basolateral compartment after 6 hrs. To be noted: mdck-ii. The data set is classed as ADME, cell-based, Canis lupus familiaris. An outline of the steps: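 MDCK-2 monolayers were grown in DMEM with 10% FBS, seeded at 5 × 10⁵ cells/cm² on 24-mm Transwell inserts, and used at TER 100-300 Ω·cm² (10-20 days). Apical dosing was formally 30-50 µM compound in HBSS with 0.1% DMSO. After 6 h, basolateral solution was analysed by HPLC-UV at 300/370 nm and quantified against standard curves (quantification limit 0.2 µM).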

In the next data set the test system is Caco-2. Put plainly: Permeability from apical to basolateral side of human Caco-2 cell monolayer assessed as intact drug level in basolateral compartment after 6 hrs. The data set is classed as ADME, cell-based. To be noted: caco-2, 6 h. The method in brief: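 Caco-2 cells were cultured in DMEM with 10% FBS, seeded at 3 × 10⁵ cells/cm² on 24-mm Transwell inserts, and tested at TER 1.5-2 kΩ·cm² (10-20 days). Compound at formally 30-50 µM in HBSS with 0.1% DMSO was placed apically. Basolateral content at 6 h was measured by HPLC-UV (300/370 nm) against standard curves; quantification limit 0.2 µM.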
(In general: Caco-2 cells form a polarised layer with tight junctions and transporters.)

Data set [4] can be described thus: Permeability from apical to basolateral side of dog MDCK1 cell monolayer assessed as intact drug level in basolateral compartment after 6 hrs. Conditions: mdck1, 6 h. In kind it is ADME, cell-based, Canis lupus familiaris. The method in brief:
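MDCK-1 cells in DMEM with 10% FBS were seeded at 3 × 10⁵ cells/cm² on 24-mm Transwell inserts and used at TER ~10-15 kΩ·cm² (10-20 days). Compound was applied apically at formally 30-50 µM in HBSS with 0.1% DMSO. Basolateral fluid was taken at 6 h and quantified by HPLC-UV (300/370 nm) against standard curves; quantification limit 0.2 µM.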

Broadly, the solubility is how much of the substance goes into solution per volume. In the case of `CC(=O)Oc1cc(OC(C)=O)c2c(=O)c(OC(C)=O)c(-c3ccc(OC(C)=O)c(OC(=O)CCCNC(=O)OC(C)(C)C)c3)oc2c1`, the solubility at 24 h in data set [1] is 2.5 µM.

As for `CC(=O)Oc1cc(OC(C)=O)c2c(=O)c(OC(C)=O)c(-c3ccc(OC(C)=O)c(OC(=O)CCCCCNC(=O)OC(C)(C)C)c3)oc2c1`, in data set [1], the solubility at 24 h was 3.9 µM.

As to `Nc1ccc(C(=O)Oc2cc(-c3oc4cc(O)cc(O)c4c(=O)c3O)ccc2O)cc1`, the solubility at 24 h in data set [1] worked out at 1.5 µM.

Turning to `CC(=O)Oc1cc(OC(C)=O)c2c(=O)c(OC(C)=O)c(-c3ccc(OC(C)=O)c(OC(=O)[C@@H](C)NC(=O)OC(C)(C)C)c3)oc2c1`, the solubility at 24 h in data set [1] came to 12 µM.

As to `CC(C)(C)OC(=O)Nc1ccc(C(=O)Oc2cc(-c3oc4cc(O)cc(O)c4c(=O)c3O)ccc2O)cc1`, in data set [1], the solubility at 24 h was determined as 0.4 µM.

For the compound `CC(=O)Oc1cc(OC(C)=O)c2c(=O)c(OC(C)=O)c(-c3ccc(OC(C)=O)c(OC(=O)[C@H]4CC[C@@H](NC(=O)OC(C)(C)C)CC4)c3)oc2c1`, the solubility at 24 h in data set [1] amounted to 0.8 µM.

With `CC(C)(C)OC(=O)NCCCC(=O)Oc1cc(-c2oc3cc(O)cc(O)c3c(=O)c2O)ccc1O`, in data set [2], the t1/2 came to 2.08 h.

As to `CC(=O)Oc1cc(OC(C)=O)c2c(=O)c(OC(C)=O)c(-c3ccc(OC(C)=O)c(OC(=O)c4ccc(NC(=O)OC(C)(C)C)cc4)c3)oc2c1`, the solubility at 24 h in data set [1] came to 0.4 µM.

Consider `CC(C)(C)OC(=O)NCCCCCC(=O)Oc1cc(-c2oc3cc(O)cc(O)c3c(=O)c2O)ccc1O`, for which, in data set [2], the t1/2 was 3.67 h.

`CC(C)(C)OC(=O)N[C@H]1CC[C@@H](C(=O)Oc2cc(-c3oc4cc(O)cc(O)c4c(=O)c3O)ccc2O)CC1`: the t1/2 in data set [2] was determined as 3.31 h.

With `CC(=O)Oc1cc(OC(C)=O)c2c(=O)c(OC(C)=O)c(-c3ccc(OC(C)=O)c(OC(=O)c4ccc(N)cc4)c3)oc2c1`, the solubility at 24 h in data set [1] came out at 1 µM.

Regarding `CC(=O)Oc1cc(OC(C)=O)c2c(=O)c(OC(C)=O)c(-c3ccc(OC(C)=O)c(OC(C)=O)c3)oc2c1`, the solubility at 24 h in data set [1] worked out at 1.1 µM. Further, the Activity in data set [3] is reported as 0.5%.

`O=c1c(O)c(-c2ccc(O)c(O)c2)oc2cc(O)cc(O)c12` [QUERCETIN]: in data set [1], the solubility at 24 h worked out at 2.3 µM. Also, the Activity in the data set with Caco-2 was found to be 1%; in data set [3], 2.7%; in data set [4] it was 0.9%.
